Common to all, as to format: functional
Assay [1] relates to Tobacco mosaic virus. The assay is described as follows: Antiviral activity against Tobacco mosaic virus (TMV) in tobacco plant leaf assessed as curative effect at 100 ug/ml after 3 to 4 days. The method, boiled down: (§1)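 Whole plants of N. tabacum var. Xanthi nc at the same leaf age. Whole leaves dip-inoculated with TMV (6.0 × 10−3 mg/mL), then washed with water and dried. Compound smeared on the left half-leaf, solvent on the right as control. Local lesions counted 3−4 days after inoculation, three replicates. Inhibition % calculated from mean lesion numbers versus control.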

Assay [2] has as its system Tobacco mosaic virus. The assay is described as follows: Antiviral activity against Tobacco mosaic virus (TMV) in tobacco plant leaf assessed as curative effect at 500 ug/ml after 3 to 4 days. The method, boiled down:
as §1

Assay [3] has as its system Tobacco mosaic virus. The assay is described as follows: Antiviral activity against Tobacco mosaic virus (TMV) in tobacco plant leaf assessed as inactivation effect at 100 ug/ml after 3 to 4 days. Summed up:
(§2)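 TMV mixed with an equal volume of compound solution for 30 min. The mixture was inoculated on the left half of N. tabacum var. Xanthi nc leaves, and virus mixed with solvent on the right half as control. Local lesions recorded 3−4 days after inoculation, three replicates. Inhibition % calculated from mean lesion numbers versus control.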

Assay [4] deals with Tobacco mosaic virus. The assay is described as follows: Antiviral activity against Tobacco mosaic virus (TMV) in tobacco plant leaf assessed as inactivation effect at 500 ug/ml after 3 to 4 days. Summed up: as §2
Assay [5] concerns Tobacco mosaic virus. The assay is described as follows: Antiviral activity against Tobacco mosaic virus (TMV) in tobacco plant leaf assessed as protection effect at 500 ug/ml after 3 to 4 days. Summed up:
(§3)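 Compound smeared on the left half of growing N. tabacum var. Xanthi nc leaves of the same age, solvent on the right half as control. Leaves inoculated with TMV 12 h later. Local lesions counted 3−4 days after inoculation, three replicates. Inhibition % = (control − treated mean lesions)/control × 100.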

Assay [6] deals with Tobacco mosaic virus. The assay is described as follows: Antiviral activity against Tobacco mosaic virus (TMV) in tobacco plant leaf assessed as protection effect at 100 ug/ml after 3 to 4 days. Summed up: as §3
Assay [7] deals with Tobacco mosaic virus. The assay is described as follows: Antiviral activity against Tobacco mosaic virus (TMV) in tobacco leaf juice at 100 ug/ml after 72 hr by half-leaf method. Summed up: (§4)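 Detached leaf (half-leaf) assay in Nicotiana tabacum var. Xanthi nc, 5−6 growth stage. Whole leaf inoculated with TMV (5.88 × 10−2 μg/mL) by juice-leaf rubbing, then cut in half along the main vein. One half soaked 20 min in compound solution, the other in double-distilled water. Halves cultured 72 h at 25 °C. At least three replicates. Inhibition % = (control − treated mean local lesions)/control × 100.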

The subject of assay [8] is Tobacco mosaic virus. The assay is described as follows: Antiviral activity against Tobacco mosaic virus (TMV) in tobacco leaf juice at 500 ug/ml after 72 hr by half-leaf method. The method, boiled down: as §4

In general, inhibition refers to the share of the control response that was lost under treatment.

`COc1cc2c3c(c4ccc(OC(C)=O)cc4c2cc1OC)CN1CCC[C@H]1C3`: the inhibition at 100 µg/mL was 22.4% in the assay with Tobacco mosaic virus [1], 19.3% with Tobacco mosaic virus [3], 16.2% in the assay with Tobacco mosaic virus [6] and 30.6% in the assay on Tobacco mosaic virus [7]. In addition, the inhibition at 500 µg/mL with Tobacco mosaic virus [2] turned out to be 59.4%; in the assay on Tobacco mosaic virus [4], 58.5%; in the assay with Tobacco mosaic virus [5] it was 54.2%; in the assay with Tobacco mosaic virus [8], 68.7%.
Consider `COc1cc2c3c(c4ccc(O)cc4c2cc1OC)CN1CCC[C@@H]1C3`, for which the inhibition at 100 µg/mL in the assay on Tobacco mosaic virus [1] is 42%; in the assay with Tobacco mosaic virus [3], 33.5%; with Tobacco mosaic virus [6], 35.4%; in the assay on Tobacco mosaic virus [7] it was 40%. Besides, the inhibition at 500 µg/mL with Tobacco mosaic virus [2] was determined as 72.4%; with Tobacco mosaic virus [4] it was 65.3%; in the assay with Tobacco mosaic virus [5], 60.4%; in the assay with Tobacco mosaic virus [8], 70.5%.
In the case of `COc1ccc2c3c(c4cc(OC)c(OC)cc4c2c1)C[C@@H]1CCCN1C3` [HYPOESTESTATIN 1], the inhibition at 100 µg/mL in the assay on Tobacco mosaic virus [1] came out at 28.4%; with Tobacco mosaic virus [3], 26.7%; with Tobacco mosaic virus [6] it was 37.2%; in the assay with Tobacco mosaic virus [7], 30.5%. Also, the inhibition at 500 µg/mL with Tobacco mosaic virus [2] amounted to 56.4%; in the assay with Tobacco mosaic virus [4] it was 55.5%; in the assay with Tobacco mosaic virus [5], 51.1%; with Tobacco mosaic virus [8], 60.2%.
Turning to `C#CCOc1ccc2c3c(c4cc(OC)c(OC)cc4c2c1)C[C@H]1CCCN1C3`, the inhibition at 100 µg/mL in the assay on Tobacco mosaic virus [1] came to 36.1%; in the assay on Tobacco mosaic virus [3], 38.9%; in the assay with Tobacco mosaic virus [6], 39.7%; in the assay on Tobacco mosaic virus [7] it was 43.7%. In addition, the inhibition at 500 µg/mL in the assay with Tobacco mosaic virus [2] was 59.3%; in the assay on Tobacco mosaic virus [4], 52.8%; in the assay with Tobacco mosaic virus [5] it was 58.6%; in the assay on Tobacco mosaic virus [8] it was 61.2%.
On to `COc1cc2c3c(c4ccc(OCCO)cc4c2cc1OC)CN1CCC[C@@H]1C3`, for which the inhibition at 100 µg/mL was determined as 42.8% with Tobacco mosaic virus [1], 40.9% in the assay on Tobacco mosaic virus [3], 39.5% with Tobacco mosaic virus [6] and 47.5% with Tobacco mosaic virus [7]. The inhibition at 500 µg/mL was 74.2% with Tobacco mosaic virus [2], 70.4% with Tobacco mosaic virus [4], 71.6% with Tobacco mosaic virus [5] and 78.2% in the assay with Tobacco mosaic virus [8].
As to `COc1ccc2c3c(c4cc(OC)c(OC)cc4c2c1)C[C@H]1CCCN1C3` [(-)-ANTOFINE], the inhibition at 100 µg/mL with Tobacco mosaic virus [1] stood at 33.4%; with Tobacco mosaic virus [3], 29.4%; in the assay with Tobacco mosaic virus [6], 32.3%; in the assay with Tobacco mosaic virus [7], 30.4%. Further, the inhibition at 500 µg/mL with Tobacco mosaic virus [2] amounted to 62.5%; with Tobacco mosaic virus [4], 58%; in the assay with Tobacco mosaic virus [5], 55.7%; in the assay on Tobacco mosaic virus [8], 65.8%.
Turning to `CCOc1ccc2c3c(c4cc(OC)c(OC)cc4c2c1)C[C@@H]1CCCN1C3`, the inhibition at 100 µg/mL stood at 24.3% in the assay on Tobacco mosaic virus [1], 23% with Tobacco mosaic virus [3], 28.5% in the assay with Tobacco mosaic virus [6] and 25.6% in the assay on Tobacco mosaic virus [7]. Also, the inhibition at 500 µg/mL turned out to be 51.1% in the assay on Tobacco mosaic virus [2], 53.2% in the assay on Tobacco mosaic virus [4], 48% in the assay on Tobacco mosaic virus [5] and 56.2% with Tobacco mosaic virus [8].
Regarding `COc1cc2c3c(c4ccc(O)cc4c2cc1OC)CN1CCC[C@H]1C3`, the inhibition at 100 µg/mL in the assay on Tobacco mosaic virus [1] was found to be 23.2%; in the assay with Tobacco mosaic virus [3] it was 17.8%; with Tobacco mosaic virus [6], 19.5%; with Tobacco mosaic virus [7] it was 21.3%. The inhibition at 500 µg/mL was 49.6% with Tobacco mosaic virus [2], 46.2% with Tobacco mosaic virus [4], 43.2% in the assay with Tobacco mosaic virus [5] and 52.2% in the assay with Tobacco mosaic virus [8].
For `COc1cc2c3c(c4ccc(OCC#N)cc4c2cc1OC)CN1CCC[C@@H]1C3`, the inhibition at 100 µg/mL with Tobacco mosaic virus [1] came out at 44.1%; in the assay with Tobacco mosaic virus [3], 38.7%; in the assay on Tobacco mosaic virus [6], 42.3%; in the assay with Tobacco mosaic virus [7], 40%. Besides, the inhibition at 500 µg/mL with Tobacco mosaic virus [2] came out at 75.1%; with Tobacco mosaic virus [4] it was 72.3%; in the assay on Tobacco mosaic virus [5] it was 74.5%; in the assay with Tobacco mosaic virus [8], 79.3%.
As to `COc1cc2c3c(c4ccc(OCC#N)cc4c2cc1OC)CN1CCC[C@H]1C3`, the inhibition at 100 µg/mL amounted to 30.4% in the assay on Tobacco mosaic virus [1], 27.9% in the assay with Tobacco mosaic virus [3], 26.3% in the assay on Tobacco mosaic virus [6] and 31.5% in the assay with Tobacco mosaic virus [7]. Besides, the inhibition at 500 µg/mL worked out at 57.8% in the assay with Tobacco mosaic virus [2], 58.2% in the assay with Tobacco mosaic virus [4], 54.3% in the assay on Tobacco mosaic virus [5] and 60% in the assay on Tobacco mosaic virus [8].
With `COc1cc2c3c(c4ccc(OCCO)cc4c2cc1OC)CN1CCC[C@H]1C3`, the inhibition at 100 µg/mL is 18.6% in the assay on Tobacco mosaic virus [1], 12% in the assay on Tobacco mosaic virus [3], 10.5% in the assay with Tobacco mosaic virus [6] and 10% in the assay on Tobacco mosaic virus [7]. For the same compound, the inhibition at 500 µg/mL with Tobacco mosaic virus [2] was 44%; in the assay on Tobacco mosaic virus [4] it was 40.5%; in the assay on Tobacco mosaic virus [5], 42.3%; with Tobacco mosaic virus [8] it was 43.9%.
Turning to `CNCC(=O)N[C@@H](CO)C(=O)N[C@H]1[C@H](O)[C@@H](O)[C@H](n2ccc(N)nc2=O)O[C@@H]1C(N)=O` [NINGNANMYCIN], the inhibition at 100 µg/mL is 23.1% in the assay on Tobacco mosaic virus [1], 25% in the assay on Tobacco mosaic virus [3], 38.4% in the assay with Tobacco mosaic virus [6] and 26.8% with Tobacco mosaic virus [7]. Moreover, the inhibition at 500 µg/mL amounted to 58.7% with Tobacco mosaic virus [2], 54.2% with Tobacco mosaic virus [4], 57.9% in the assay on Tobacco mosaic virus [5] and 69.3% in the assay with Tobacco mosaic virus [8].
Take `CCOc1ccc2c3c(c4cc(OC)c(OC)cc4c2c1)C[C@H]1CCCN1C3`: the inhibition at 100 µg/mL with Tobacco mosaic virus [1] was 27.2%; with Tobacco mosaic virus [3], 28.5%; in the assay with Tobacco mosaic virus [6], 10.4%; in the assay with Tobacco mosaic virus [7] it was 32.5%. Also, the inhibition at 500 µg/mL with Tobacco mosaic virus [2] turned out to be 49.7%; in the assay with Tobacco mosaic virus [4], 43.7%; in the assay with Tobacco mosaic virus [5], 40.2%; with Tobacco mosaic virus [8] it was 50%.
Regarding `C#CCOc1ccc2c3c(c4cc(OC)c(OC)cc4c2c1)C[C@@H]1CCCN1C3`, the inhibition at 100 µg/mL with Tobacco mosaic virus [1] was 45.5%; in the assay on Tobacco mosaic virus [3], 42.4%; in the assay with Tobacco mosaic virus [6] it was 40.9%; with Tobacco mosaic virus [7], 48.6%. Further, the inhibition at 500 µg/mL in the assay with Tobacco mosaic virus [2] amounted to 74.9%; in the assay with Tobacco mosaic virus [4], 70%; in the assay with Tobacco mosaic virus [5], 71.6%; with Tobacco mosaic virus [8], 75%.

The values are drawn from ChEMBL document CHEMBL3045436, “Synthesis and antiviral activities of antofine analogues with different C-6 substituent groups” (2013).
